Source: ChEMBL document CHEMBL1148831, “1,3-disubstituted ureas functionalized with ether groups are potent inhibitors of the soluble epoxide hydrolase with improved pharmacokinetic properties” (J Med Chem, 2007)

Legend:
[1] = Stability in human liver microsomes at 100 uM after 1 hr; type: ADME, Microsome; settings: read-out: Stability
[2] = Partition coefficient, log P of the compound; type: physicochemical; settings: octanol/water
[3] = Elimination half life in dog at 0.3 mg/kg, po; type: ADME, organism-based, Canis lupus familiaris; parameters: dose 0.3 mg/kg, route oral; settings: in vivo
Method in brief: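 Oral gavage at 0.3 mg/kg in 3 ml tristerate at body temperature. Plasma assayed by LC/MS/MS. t1/2 from noncompartmental fit, minutes, at least three animals.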

[4] = Stability in human liver S9 fraction at 100 uM after 1 hr; type: ADME, subcellular; settings: read-out: Stability
Method in brief: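 Human liver microsomes (0.125 mg protein) or S9 (0.056 mg) in 0.1 M sodium phosphate pH 7.4, preincubated 5 min at 37°C. Compound added from 100 μM stock (final 1.0 μM). Started with NADPH-generating system (NADP, glucose 6-phosphate, G6PDH, MgCl₂), shaken 60 min at 37°C, stopped with cold ethanol with internal standard. Percent remaining vs 0-min ethanol-quenched control.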

[5] = Elimination half life in rat at 5 mg/kg, po; type: ADME, organism-based; parameters: dose 5 mg/kg, route oral; settings: in vivo
Method in brief: (§1)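 Rodents dosed by oral gavage at 5 mg/kg in oleic oil solution (0.1 mL mice, 1 mL rats). Whole blood (10 μL) sampled at 0, 0.5, 1, 2, 4, 6, 8 and 24 h and analysed by LC/MS/MS. Elimination t1/2 (min) from noncompartmental fit of concentration-time data, averaged over at least three animals.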

[6] = Elimination half life in mouse at 5 mg/kg, po; type: ADME, organism-based; parameters: dose 5 mg/kg, route oral; settings: in vivo; method in brief: as §1

`CCCCC(C)OCCCCCNC(=O)NC12CC3CC(CC(C3)C1)C2` (stereo unspecified) showed a remaining at 1 h, 100 µM [1] of 12%.

`CCCCOCCCCCNC(=O)NC12CC3CC(CC(C3)C1)C2` gave a logP [2] of 5, a half-life [3] of 2.17 h and a remaining at 1 h, 100 µM [1] of 25%.

`CCOCCOCCOCCCCCNC(=O)NC12CC3CC(CC(C3)C1)C2` gave a logP [2] of 3.6, a remaining at 1 h, 100 µM [4] of 11% and a half-life [5] of 0.65 h. The half-life [3] was 3 h and the remaining at 1 h, 100 µM [1] was 30%.

Work on `CCOCCOCCOCCCCCNC(=O)CC12CC3CC(CC(C3)C1)C2` yielded a remaining at 1 h, 100 µM [1] of 5%.

In the case of `O=C(NCCCCCOCCOCCOCC(F)(F)F)NC12CC3CC(CC(C3)C1)C2`, the remaining at 1 h, 100 µM [4] is reported as 1.1% and the remaining at 1 h, 100 µM [1] is reported as 39%.

Compound `CS(=O)(=O)NCCCCCOCCCCCNC(=O)NC12CC3CC(CC(C3)C1)C2` has a remaining at 1 h, 100 µM [1] of 59%.

Compound `CCCC(C)COCCCCCNC(=O)NC12CC3CC(CC(C3)C1)C2` (stereo unspecified) has a remaining at 1 h, 100 µM [1] of 12%.

`CCOCCOCCOc1cccc(NC(=O)NC23CC4CC(CC(C4)C2)C3)c1` showed a remaining at 1 h, 100 µM [4] of 9% and a remaining at 1 h, 100 µM [1] of 56%.

With `O=C(NCCCCCOCCCN1CCOCC1)NC12CC3CC(CC(C3)C1)C2` the logP [2] was 2.4, the half-life [6] was 0.25 h and the remaining at 1 h, 100 µM [4] was 34%. The half-life [5] was 3.33 h, the half-life [3] was 1.5 h and the remaining at 1 h, 100 µM [1] was 89%.

`CCCOCCCOCCCCCNC(=O)NC12CC3CC(CC(C3)C1)C2` gave a remaining at 1 h, 100 µM [1] of 6.8%.

Compound `CCCCCOC1CCC(NC(=O)NC23CC4CC(CC(C4)C2)C3)CC1` (stereo unspecified) has a logP [2] of over 5, a half-life [6] of 2.83 h and a half-life [5] of 2 h. The half-life [3] was 2 h and the remaining at 1 h, 100 µM [1] was 22%.

Compound `O=C(NC1CCC(OCCCN2CCOCC2)CC1)NC12CC3CC(CC(C3)C1)C2` (stereo unspecified) has a logP [2] of 2.2, a half-life [6] of 1.33 h and a remaining at 1 h, 100 µM [4] of 81%. The half-life [5] was 1.83 h, the half-life [3] was 2.17 h and the remaining at 1 h, 100 µM [1] was 92%.

In the case of `CCCOCCCCOCCCCCNC(=O)NC12CC3CC(CC(C3)C1)C2`, the remaining at 1 h, 100 µM [1] is reported as 7.5%.

For `COCCOCCOCCOCCCCCNC(=O)NC12CC3CC(CC(C3)C1)C2`, the remaining at 1 h, 100 µM [4] was 14% and the remaining at 1 h, 100 µM [1] was 54%.

With `CCOCCOCCOCCCCCCC(=O)NC12CC3CC(CC(C3)C1)C2` the remaining at 1 h, 100 µM [4] was 5% and the remaining at 1 h, 100 µM [1] was 32%.

In the case of `CS(=O)(=O)NCCOCCOCCCCCNC(=O)NC12CC3CC(CC(C3)C1)C2`, the remaining at 1 h, 100 µM [4] is reported as 12% and the remaining at 1 h, 100 µM [1] is reported as 42%.

In the case of `CCc1ccc(OCCOCCOCCCCCNC(=O)NC23CC4CC(CC(C4)C2)C3)cc1`, the remaining at 1 h, 100 µM [1] is reported as 21%.

`CCOCCOCCOC1CCC(NC(=O)NC23CC4CC(CC(C4)C2)C3)CC1` (stereo unspecified) gave a logP [2] of 2.9, a half-life [6] of 2.67 h and a remaining at 1 h, 100 µM [4] of 79%. For the same compound, the half-life [5] was 2.5 h, the half-life [3] was 1.5 h and the remaining at 1 h, 100 µM [1] was 91%.

With `O=C(Nc1ccc(OCCCN2CCOCC2)cc1)NC12CC3CC(CC(C3)C1)C2` the logP [2] was 2.9, the remaining at 1 h, 100 µM [4] was 97% and the half-life [3] was 2.17 h. It also gave a remaining at 1 h, 100 µM [1] of 93%.

For `CCOCCOCCOc1ccc(NC(=O)NC23CC4CC(CC(C4)C2)C3)cc1`, the logP [2] was 3.9, the remaining at 1 h, 100 µM [4] was 70% and the half-life [5] was 9.67 h. For the same compound, the half-life [3] was 5.33 h.
